# Screening results from PubChem.
# Shown are actives, neighbours in structure and some others; about 5% of the full set was active somewhere.
# Mdm2 MdmX PPI: inhibitors of human Mdm2-MdmX association, primary screen, cell-based, luminescence, split luciferase, SaOS-2, uHTS; hit rate 3% among 330,000; inhibition, % at 8 µM; SaOS-2 split-luciferase Mdm2/MdmX complementation; Protein Mdm4 (Homo sapiens) + E3 ubiquitin-protein ligase Mdm2 (Homo sapiens), …; AID 485346, 2010;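 active means inhibition of at least 50% at 8 µM in the primary screen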
# Target sequence (O15151 whole entry, looked up): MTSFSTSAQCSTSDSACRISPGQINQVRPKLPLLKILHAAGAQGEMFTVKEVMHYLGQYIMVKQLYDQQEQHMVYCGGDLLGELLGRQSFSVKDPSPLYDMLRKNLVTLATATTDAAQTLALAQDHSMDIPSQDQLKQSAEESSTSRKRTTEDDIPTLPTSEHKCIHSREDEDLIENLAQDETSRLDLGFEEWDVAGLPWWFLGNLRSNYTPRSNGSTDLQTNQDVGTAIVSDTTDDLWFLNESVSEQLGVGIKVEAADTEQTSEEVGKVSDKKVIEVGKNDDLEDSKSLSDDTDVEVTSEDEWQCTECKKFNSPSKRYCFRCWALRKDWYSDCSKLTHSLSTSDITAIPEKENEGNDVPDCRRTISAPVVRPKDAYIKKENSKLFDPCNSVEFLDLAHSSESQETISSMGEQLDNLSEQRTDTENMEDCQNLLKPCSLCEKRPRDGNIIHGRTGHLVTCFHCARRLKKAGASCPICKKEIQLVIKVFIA
# Target sequence (Q00987 whole entry, looked up): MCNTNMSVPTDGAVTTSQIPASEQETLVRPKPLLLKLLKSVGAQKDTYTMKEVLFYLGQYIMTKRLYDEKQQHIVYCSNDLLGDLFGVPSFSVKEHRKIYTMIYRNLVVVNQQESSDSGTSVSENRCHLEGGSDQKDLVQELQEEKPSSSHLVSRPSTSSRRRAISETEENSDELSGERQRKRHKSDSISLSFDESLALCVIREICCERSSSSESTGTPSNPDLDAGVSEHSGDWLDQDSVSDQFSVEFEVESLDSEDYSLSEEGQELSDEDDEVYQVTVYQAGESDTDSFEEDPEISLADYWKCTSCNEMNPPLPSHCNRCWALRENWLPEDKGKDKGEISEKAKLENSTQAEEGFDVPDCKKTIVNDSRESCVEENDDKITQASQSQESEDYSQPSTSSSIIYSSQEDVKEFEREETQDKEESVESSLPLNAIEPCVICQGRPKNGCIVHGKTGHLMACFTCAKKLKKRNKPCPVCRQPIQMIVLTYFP
# Beta cell apopt: inhibitors of cytokine-induced beta cell apoptosis, primary screen, luminescence; protection from apoptosis, % (concentration not given with the values); hit rate 0.8% among 300,000; INS-1E cytokine-induced death, ATP luminescence, 48 h; percent of positive-control rescue, neutral wells zero;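 active means Every replicate reaches about 75%, or at least half do and their mean reaches it too, limit read from the data; inconclusive means At least half of replicates reach the limit but their mean does not; inactive means Under half of replicates reach the limit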;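 further: 0% = cytokine-treated negative control wells and 100% = positive control rescue; higher means more ATP so stronger rescue from cytokine killing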
# CSC inhib: cancer stem cell viability inhibitors, primary screen, luminescence. inhibition, % at 7.5 µM. hit rate 1.1% among 300,000. cancer stem cell-like cells viability; in the data active means inhibition above about 75%; inconclusive means no clear call, values can overlap the other calls; tested in HMLE shEcad cells
# CHOP UPR activ: activators of apoptotic CHOP UPR arm, primary screen, cell-based, CHO-CHOP luciferase reporter, luminescence, uHTS; hit rate 0.34% among 330,000; UPR activation; percent of tunicamycin response over DMSO baseline; activation, % at 10 µM;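 active means at 10 µM dose, activation of 40% or more, normalized to positive control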;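 further: 100% = tunicamycin at 10 µg/mL and 0% = DMSO alone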
#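 Evaluation: % reporter activation, DMSO baseline versus tunicamycin full activation; System: CHO-CHOP luciferase reporter cell line; Input: 500 cells/well; Incubation: 6 h compound treatment, 37 °C; Measured by: Steady-Glo luciferase luminescence; Dosing: one dose, 10 µM in 0.5% DMSO; Buffer or medium: F12 medium, 10% FBS; Benchmarks: positive tunicamycin 10 µg/mL, negative DMSO alone.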
# T cruzi inh: inhibitors of intracellular T. cruzi growth, primary screen, luminescence, NIH3T3 host cells; hit rate 1.4% among 300,000; AID 1885, 2009; inhibition, % (concentration not given with the values); T. cruzi beta-gal in NIH3T3, 90 h;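 active means mean inhibition across valid replicates above about 55%, limit read from the data; inconclusive means mean below that limit but half or more replicates reach it; inactive means mean below it, under half of replicates reach it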;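 further: signal also drops with host cell toxicity which is not excluded here; 0% = plate median of DMSO wells and 100% = zero luminescence signal; higher percent means less beta-gal luminescence so fewer parasites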
#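 System: NIH/3T3 fibroblasts plus reporter T. cruzi. Medium: DMEM plus 2% FBS. Probe or stimulus: 5000 reporter trypomastigotes per well. Compound: single 50 nL compound addition per well in DMSO. Incubation: co-culture of at least 90 h after 3 h attachment. Detection: GalScreen β-gal luminescence, detergent lysis, 60 min. Evaluation: parasite load inhibition, %.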
# XBP1 UPR activ: activators of adaptive XBP1 UPR arm, primary screen, cell-based, CHO-XBP1 luciferase reporter, luminescence, uHTS | activation, % at 20 µM | IRE1-XBP1 UPR activation; percent of tunicamycin response, DMSO as zero | hit rate 0.33% among 330,000;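 active means versus positive control, 20 µM dose yields 30% or more activation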;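 further: 100% = tunicamycin at 10 µg/mL and 0% = DMSO only wells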
#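 Material: CHO cell line with stable XBP1 luciferase reporter; schedule: 16-18 h cell attachment at 37 °C, then 6 h compound exposure; signal: glow luminescence from Steady-Glo reagent; medium: serum-containing F12 medium, 10% FBS; benchmarks: tunicamycin 10 µg/mL and vehicle-only wells; read-out: percent activation relative to tunicamycin reference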
# Starred values were filed as active, the others as inactive; ? = inconclusive; . = no result shown.
SMILES,Mdm2 MdmX PPI,Beta cell apopt,CSC inhib,CHOP UPR activ,T cruzi inh,XBP1 UPR activ
O=C(O)CN1C(=O)/C(=C\c2cc(Br)ccc2OCc2ccccc2Cl)SC1=S,-13,0,97*,0,15,-3
O=C(CSc1ccc2ccccc2c1)N1CCN(c2ccc(O)cc2)CC1,7,3,91*,1,0,-1
CCN(CC)CCCNC(=O)c1oc2ccc(S(=O)(=O)N3CC(C)CC(C)C3)cc2c1C (centres undefined),46,-13,1,2,56*,6
COc1cc(-c2nnc(-c3cccs3)o2)cc(OC)c1OC,14,0,-6,5,3,7
NC(=S)N/N=C/c1ccccc1O,5,92*,8,-1,7,1
CCn1c(N2CCN(S(=O)(=O)c3ccc(F)cc3)CC2)nc2ccccc21,11,17,80*,-2,32,-1
COc1ccccc1NC(=O)c1ccc(Cl)c(S(=O)(=O)NCc2ccco2)c1,23,-1,-13,0,.,-3
CCN(CC)C1CCN(C(=O)c2ccc3nc(Cc4ccc(OC)cc4)oc3c2)C1 (centres undefined),5,.,.,-2,5,-5
OC(CN1CCN(Cc2ccccc2)CC1)c1ccc(Br)cc1 (centres undefined),-34,4,24,0,57*,0
COc1ccc(-c2nc(CN3CCN(Cc4cccc(Cl)c4)CC3)c(C)o2)cc1,20,-3,-11,0,56*,-2
Cc1sc(NC(=O)/C=C/c2ccc3c(c2)OCO3)nc1-c1ccccc1,33,15,108*,2,24,-2
NCCN1CCN(CC(=O)N2c3ccccc3C(=O)Nc3cccnc32)CC1,-5,-5,-9,-1,-13,-4
Cc1cc(C)n(-c2nc3sc4c(c3c(=O)[nH]2)CCCC4)n1,.,50,.,.,-8,.
COc1ccc(CCNS(=O)(=O)c2cc(C(=O)O)c(Cl)cc2Cl)cc1,-13,-6,-5,2,-6,5
C=CCc1cccc(/C=N/NC(=O)c2ccccc2Br)c1O,38,70,57,0,61*,3
Cc1c(C(=O)Nc2nc3ccccc3[nH]2)oc2ccccc12,-195,22,-7,9,-6,5
CS(=O)(=O)c1ccc(S(=O)CC(=O)OCc2ccccc2)c([N+](=O)[O-])c1 (centres undefined),.,.,.,.,56*,.
CC1(C)C2CC[C@]3(C)C(CC=C4[C@@H]5C[C@@](C)(CO)[C@@H]6C[C@@]5(CC[C@]43C)C(=O)O6)[C@@]2(C)CC[C@@H]1O (some centres undefined),25,0,-15,-1,-4,0
Nc1nnnn1/N=C/C=C/c1ccccc1,1,2,-9,4,-5,2
CCn1nc(C)c(NC(=O)/C=C/c2ccc(OC)c(COc3ccc(Cl)cc3Br)c2)c1C,32,.,35,-1,55*,1
Cc1cc(/C=C(\C#N)c2nc3ccccc3[nH]2)c(C)n1C,-15,2,1,8,0,3
COc1ccc(NS(=O)(=O)c2ccc(-c3coc(C)n3)cc2)cc1OC,18,107*,0,15,-36,-6
Cc1cccc(N2CCN(C(=O)CCCCCn3c(=S)[nH]c4ccc(N5CCOCC5)cc4c3=O)CC2)c1C,31,31,71,3,65*,7
CCOc1ccc(Oc2cc(N)cc([N+](=O)[O-])c2)cc1,0,10,.,0,11,3
COc1ccc(C(=O)NCC(=O)OCc2ccc(Cl)cc2Cl)cc1OC,-18,.,.,-1,.,0
SMILES,Mdm2 MdmX PPI,Beta cell apopt,CSC inhib,CHOP UPR activ,T cruzi inh,XBP1 UPR activ
CCn1c2ccccc2c2cc(NS(=O)(=O)c3ccc(C)cc3)ccc21,45,-1,84*,0,25,-4
O=C(COC(=O)CNC(=O)c1ccccc1)NCc1ccc2c(c1)OCO2,0,-6,-11,-1,.,2
CC(C)CCn1c(-c2nonc2N)nc2ccccc21,47,-1,-3,-4,-12,-1
COc1ccc(OC)c(-c2csc(NC(=O)Cc3ccc(F)cc3)n2)c1,34,.,25,2,29,1
CN(C)c1ccc(-c2ccc([C@H]3[C@@H]4C=CCC[C@@]4(C)C(=O)N3Cc3ccccc3)c(F)c2)cc1,46,19,44,1,27,0
COc1ccc(/C=N/Nc2cc(N3CCOCC3)ncn2)c(OC)c1,28,1,-15,-1,-8,5
O=C(/C=C(\c1ccc(Cl)cc1)n1cncn1)c1ccc(Cl)cc1,40,5,24,1,65*,3
CCn1c2ccccc2c2cc(NC(=O)CNCC3CCCO3)ccc21 (centres undefined),17,-5,-13,0,69*,-1
COc1ccc2[nH]c3c(=S)nc[nH]c3c2c1,1,-1,-4,0,-19,1
COc1ccc(CCNCC(O)COc2cccc(C(C)=O)c2)cc1OC (centres undefined),-26,.,.,2,56*,3
CN(C)c1ccnc2sc(C(=O)c3ccc(Br)cc3)c(N)c12,-16,5,26,4,37,5
C1CCN(c2c3c(nc4nnnn24)CCCC3)CC1,15,4,-24,0,-11,-3
COc1ccc(-c2nc(CN3CCN(Cc4cccc(F)c4)CC3)c(C)o2)cc1,5,1,-7,-1,50,-5
Cc1ccc(C)c(N2CCN(C(=O)c3ccc(CS(=O)(=O)c4ccccc4C)o3)CC2)c1,31,8,-2,0,2,3
O=C(COc1ncnc2ccc(Br)cc12)Nc1ccc(N2CCOCC2)cc1,12,2,7,-1,12,-1
Cn1cnc([N+](=O)[O-])c1Sc1ncnc2nc[nH]c12,20,3,85*,1,16,-3
